Active and inactive are the calls of the source.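 Rule for the calls: active = compounds raising nuclear GFP-tagged hypoxia factor signal, with fitted half-maximal dose at or below the top valid dose; inconclusive = flat response of 30 to 70% activation, or poor curve fit; inactive = the rest, including opposite-direction effects.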
What was measured:
[1] = GFP-HIF1a nuclear translocation activators – imaging, U2OS HIF1a-GFP, high content, dry powder, dose response (AID 488820); conditions: U2OS HIF1a-GFP, nuclear intensity imaging; at 38 µM (top of the series)
Summary of the method: (§1)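 Material – U2OS cells with GFP-HIF1alpha · Amount – 2,000 cells/well · Buffer or medium – culture medium lacking phenol red · Dosing – Eight-point threefold dilution series, delivered by pin transfer · Schedule – 24 h compound exposure at 37 °C · Repeats – duplicate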

[2] = tested on: U2OS HIF1a-GFP, nuclear intensity imaging; assay: as above
Summary of the method: as §1

Row | SMILES | activation [1] | AC50 [2]
1 | O=C(Nc1cn2ccccc2n1)c1cc(-c2ccccc2)on1 | 1.49% (inactive) | 
2 | Cn1c(-c2ccccc2)cnc1Nc1nc(-c2ccccn2)nnc1-c1ccccc1 |  | 4.31 µM
3 | O=C(NCCCCO)c1cc(-c2ccccc2)on1 |  | 2.1 µM
4 | O=C(Nc1nc2ccccc2s1)c1cc(-c2ccccc2)on1 | 12.2% (inactive) | 
5 | c1ccc(-c2nnc(-c3ccccn3)nc2N2CCC(N3CCOCC3)CC2)cc1 |  | 6.51 µM
6 | O=C(Nc1ncc2ccccc2n1)c1cc(-c2ccccc2)on1 | 1.57% (inactive) | 
7 | c1ccc(-c2nnc(-c3ccccn3)nc2NCCCN2CCOCC2)cc1 |  | 2.42 µM
8 | Cc1ccccc1CNC(=O)c1cc(-c2ccccc2)on1 | 23% (inactive) | 
9 | c1ccc(-c2nnc(-c3ccccn3)nc2NCC2CCCCC2)cc1 |  | 0.882 µM
10 | O=C(c1cc(-c2ccccc2)on1)N1CCC(N2CCCC2)CC1 | 12.8% (inactive) | 
11 | C=CCNc1nc(-c2ccccn2)nnc1-c1ccccc1 |  | 2.7 µM
12 | O=C(Nc1nc(-c2ccccc2)cs1)c1cc(-c2ccccc2)on1 | 4.03% (inactive) | 
13 | Cc1ccc(Nc2nc(-c3ccccn3)nnc2-c2ccccc2)cn1 |  | 7.08 µM
14 | Cc1cccc(CNc2nc(-c3ccccn3)nnc2-c2ccccc2)c1 |  | 0.621 µM
15 | O=C(NCCCO)c1cc(-c2ccccc2)on1 |  | 6.09 µM
16 | O=C(NCC1CCCCC1)c1cc(-c2ccccc2)on1 | 18.3% (inactive) | 
17 | c1ccc(-c2nnc(-c3ccccn3)nc2Nc2cnc3ccccc3n2)cc1 |  | 5.59 µM
18 | c1ccc(-c2csc(Nc3nc(-c4ccccn4)nnc3-c3ccccc3)n2)cc1 |  | 10.1 µM
19 | O=C(c1cc(-c2ccccc2)on1)N1CCC(CO)CC1 | -4.8% (inactive) | 
20 | CN1CCN(c2nc(-c3ccccn3)nnc2-c2ccccc2)CC1 |  | 5.11 µM

Row | SMILES | activation [1] | AC50 [2]
21 | O=C(Nc1cnc2ccccc2c1)c1cc(-c2ccccc2)on1 | 5.39% (inactive) | 
22 | CC(C)(C)CCNC(=O)c1cc(-c2ccccc2)on1 | 17.6% (inactive) | 
23 | O=C(NC1CCc2ccccc2C1)c1cc(-c2ccccc2)on1 (stereo not drawn) | 30.1% (inactive) | 
24 | O=C(Nc1ncc(-c2ccccc2)o1)c1cc(-c2ccccc2)on1 | 7.7% (inactive) | 
25 | CC(C)(C)CCNc1nc(-c2ccccn2)nnc1-c1ccccc1 |  | 3.27 µM
26 | c1ccc(-c2nnc(-c3ccccn3)nc2NCC2CC2)cc1 |  | 3.37 µM
27 | Cn1c(-c2ccccc2)cnc1NC(=O)c1cc(-c2ccccc2)on1 | -4.96% (inactive) | 
28 | O=C(Nc1nnc(-c2ccccc2)s1)c1cc(-c2ccccc2)on1 | -0.482% (inactive) | 
29 | O=C(NCCCn1ccnc1)c1cc(-c2ccccc2)on1 |  | 8.03 µM
30 | CN(C)CCNC(=O)c1cc(-c2ccccc2)on1 | 6.65% (inactive) | 
31 | Cn1c(NC(=O)c2cc(-c3ccccc3)on2)nc2ccccc21 | -0.56% (inactive) | 
32 | O=C(NCCN1CCCCC1)c1cc(-c2ccccc2)on1 | 31.8% (inactive) | 
33 | O=C(Nc1ccc2ccccc2n1)c1cc(-c2ccccc2)on1 | -3.83% (inactive) | 
34 | CN(C)c1nc(-c2ccccn2)nnc1-c1ccccc1 |  | 2.94 µM
35 | CN1CCN(C(=O)c2cc(-c3ccccc3)on2)CC1 | 3.08% (inactive) | 
36 | Cc1ccc(CNC(=O)c2cc(-c3ccccc3)on2)cc1 | 12.8% (inactive) | 
37 | Cc1ccc(CNc2nc(-c3ccccn3)nnc2-c2ccccc2)cc1 |  | 1.1 µM
38 | Cc1ccccc1CNc1nc(-c2ccccn2)nnc1-c1ccccc1 |  | 2.73 µM
39 | c1ccc(-c2nnc(-c3ccccn3)nc2NCCN2CCOCC2)cc1 |  | 5.41 µM
40 | O=C(c1cc(-c2ccccc2)on1)N1CCc2cccnc21 | -2.04% (inactive) | 

Row | SMILES | activation [1] | AC50 [2]
41 | OCCCNc1nc(-c2ccccn2)nnc1-c1ccccc1 |  | 5.73 µM
42 | O=C(NCCN1CCOCC1)c1cc(-c2ccccc2)on1 |  | 6.66 µM
43 | c1ccc(-c2nnc(Nc3nc(-c4ccccn4)nnc3-c3ccccc3)s2)cc1 |  | 7.41 µM
44 | c1ccc(CNc2nc(-c3ccccn3)nnc2-c2ccccc2)cc1 |  | 3.08 µM
45 | c1ccc(-c2nnc(-c3ccccn3)nc2Nc2nc3ccccc3s2)cc1 |  | 5.32 µM
46 | Cc1cccc(NC(=O)c2cc(-c3ccccc3)on2)n1 | 9.15% (inactive) | 
47 | O=C(NCc1ccccc1)c1cc(-c2ccccc2)on1 | 15.8% (inactive) | 
48 | CCCCNC(=O)c1cc(-c2ccccc2)on1 |  | 6.16 µM
49 | Cc1cccc(Nc2nc(-c3ccccn3)nnc2-c2ccccc2)n1 |  | 2.98 µM
50 | O=C(c1cc(-c2ccccc2)on1)N1CCC(N2CCOCC2)CC1 | 14.1% (inactive) | 
51 | Cc1cccc(CNC(=O)c2cc(-c3ccccc3)on2)c1 | 11.8% (inactive) | 
52 | O=C(NC1Cc2ccccc2C1)c1cc(-c2ccccc2)on1 | 6.89% (inactive) | 
53 | O=C(NCCCN1CCOCC1)c1cc(-c2ccccc2)on1 |  | 18.1 µM
54 | O=C(NCC1CC1)c1cc(-c2ccccc2)on1 |  | 16.1 µM
55 | O=C(c1cc(-c2ccccc2)on1)N1CCN(c2ccncc2)CC1 | 31% (inactive) | 
56 | Cc1ccc(NC(=O)c2cc(-c3ccccc3)on2)cn1 | 25.1% (inactive) | 
57 | c1ccc(-c2cnc(Nc3nc(-c4ccccn4)nnc3-c3ccccc3)s2)cc1 |  | 17.7 µM
58 | c1ccc(-c2nnc(-c3ccccn3)nc2N2CCN(c3ccncc3)CC2)cc1 |  | 2.68 µM

Source: PubChem BioAssay AID488820 (Broad Institute, 2010)
